Assay outcomes: PubChem, Broad Institute
Xi reactivation = activators of X-chromosome reactivation in mouse fibroblasts; activation, % at 7.58 µM; 360,000 compounds, 0.055% hits; XiGFP mouse fibroblasts, % GFP-positive cells imaging, 3 d; cells co-treated with 5-aza-dC sensitizer; scaled so ellipticine positive control = 100%; AID 743238;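 active means mean normalized replicate activation at least 10% and every replicate at or above 10%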;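 further: 0% = median of on-plate neutral control wells and 100% = ellipticine 6 µM median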
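Assay system: SV40-immortalized XiGFP fibroblast cells, line 68-5-11; buffer or medium: DMEM plus 5-aza-dC sensitizer; compound: one concentration, pinned; timing: compounds 3 days, fix/stain 15 min at room temperature; benchmarks: positive control ellipticine, 6 µM final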
CaV13 FRET inh = Disruptors of the CACNA1D IQ motif to Ca2+-dependent inactivation inhibitor domain association, primary screening, Förster resonance energy transfer in intact living …; inhibition, % at 12.3 µM; 340,000 compounds, 0.098% hits; AID 743397; HEK cells, CFP/YFP FRET ICDI-IQ, plate reader, 10 min; percent FRET-ratio fall versus neutral wells;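 active means mean replicate inhibition of at least 30% and at least 1% of replicates passing that level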;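 further: 0% = median of the neutral control wells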
DENV2 CPE = inhibitors of DENV2 cytopathic effect. AID 651640. CPE inhibition, % at 9.99 µM. 350,000 compounds, 1.7% hits. DENV2-infected cells, cytopathic effect rescue, plate reader; in the data active means CPE inhibition above about 20%, passing the limit was not always enough; tested in BHK-21 cells;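 further: 0% = median of neutral control wells and 100% = median of positive control wells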
FN deposit inh = fibronectin deposition inhibition; AH1F fibroblasts, Alexa488-fibronectin deposition fluorescence, overnight; 350,000 compounds, 0.086% hits; inhibition, % at 12.6 µM; AID 743247;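 active means mean inhibition across replicates of 30% or more, regardless of how many single replicates reach that level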;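 further: positive control wells lacked labelled fibronectin entirely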
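Assay system: AH1F fibroblasts / Quantity: 10000 cells per well / Medium: DMEM plus 2% serum, read in PBS / Reagent: labelled fibronectin 24 nM / Dosing: single dose, pinned / Times: 1 h cell attachment, overnight exposure to compound and label / Signal: fluorescence, ex 485 nm, em 525 nm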
Casp6 inh = blocks human caspase-6 cleavage activity; P55212; purified caspase-6, Z-VEID-R110 cleavage fluorescence; inhibition, % at 12.5 µM; 350,000 compounds, 0.53% hits; AID 686996;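 active means mean inhibition across replicates at least about 35%, with every replicate also reaching that limit, limit read from the data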;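 further: 0% = median of neutral control wells and 100% = no fluorescence left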
Target sequence (P55212 24-179 limits assumed): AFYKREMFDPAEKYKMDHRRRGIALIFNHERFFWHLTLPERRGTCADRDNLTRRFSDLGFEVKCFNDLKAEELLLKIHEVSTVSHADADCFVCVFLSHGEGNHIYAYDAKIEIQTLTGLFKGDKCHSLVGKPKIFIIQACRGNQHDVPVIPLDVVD
Target sequence (P55212 194-293 limits assumed): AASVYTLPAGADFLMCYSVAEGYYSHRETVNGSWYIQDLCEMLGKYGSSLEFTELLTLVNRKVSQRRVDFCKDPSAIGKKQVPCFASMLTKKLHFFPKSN
* marks the source's active call; other numbers are inactive results. Rows were chosen to be rich in hits. Some 2% of all compounds tested hit in one or more screens of this group.

`C[C@@H]1CN([C@@H](C)CO)C(=O)c2cc(NC(=O)Cc3ccccc3)ccc2O[C@H]1CN(C)C(=O)Nc1cccc2ccccc12` gave Xi reactivation 0.2, DENV2 CPE -7.6 and Casp6 inh 0.2.
`COc1ccc2c3c([nH]c2c1)[C@H](CO)NCC31CN(C(=O)Nc2ccc3c(c2)OCO3)C1` gave Xi reactivation 0.0, DENV2 CPE -7.8, FN deposit inh -2.1 and Casp6 inh 0.8.
For O=C1/C(=C\c2ccc(O)cc2)SC(=S)N1c1cccnc1 the results were Xi reactivation 0.2, CaV13 FRET inh -16.8, DENV2 CPE -0.7, FN deposit inh -1.2 and Casp6 inh -0.7.
For N#Cc1ccc(-c2ccc(C3[C@@H]4CN(C(=O)c5ccc6c(c5)OCO6)C[C@H]3N4)cc2)cc1 (stereo partly drawn) the results were Xi reactivation 0.1, DENV2 CPE 5.7, FN deposit inh -324.8 and Casp6 inh -2.3.
For C[C@H]1CN([C@@H](C)CO)C(=O)CCCn2nncc2CO[C@@H]1CN(C)S(=O)(=O)c1ccccc1F the results were Xi reactivation 0.1, DENV2 CPE 70.0*, FN deposit inh 2.3 and Casp6 inh -0.4.
`CC(C)(C)OC(=O)N(Cc1ccccc1)Cc1ccccc1OCc1ccc(NC(=O)C2CCC2)cc1` gave Xi reactivation -0.1, CaV13 FRET inh -5.2, DENV2 CPE 27.6* and FN deposit inh 2.3.
Screening O=C(CN1C(=O)/C(=C/c2ccco2)SC1=S)NC1CCS(=O)(=O)C1 (stereo not drawn) returned Xi reactivation 0.1, CaV13 FRET inh -8.0, DENV2 CPE 3.7, FN deposit inh -13.0 and Casp6 inh 49.1*.
Screening Cc1noc(C)c1NC(=O)Nc1ccc2c(c1)CC(=O)N([C@@H](C)CO)C[C@@H](C)[C@H](CN(C)C(=O)NC(C)C)O2 returned Xi reactivation -0.7 and DENV2 CPE -5.0.
For CNC[C@H]1Oc2ccccc2C(=O)N(C)C[C@H]1C the results were Xi reactivation 0.1 and FN deposit inh 1.9.
For COc1ccccc1C#Cc1ccc2c(c1)[C@@H]1[C@@H](CCN1C(=O)Cc1ccccc1)[C@H](CO)N2 the results were Xi reactivation 0.0, DENV2 CPE 42.2*, FN deposit inh 12.3 and Casp6 inh -0.8.
COc1ccc([C@@H]2CC=CC[C@H](C)Oc3ccccc3C(=O)N(C)[C@@H](C)C(=O)N2)c(OC)c1 (mixture of isomers) was read as Xi reactivation 0.1 and FN deposit inh -3.2.
Cc1ccc2ccc(C(Nc3ccccc3)c3ccccc3)c(O)c2n1 (stereo not drawn) was read as Xi reactivation 0.0, CaV13 FRET inh -6.2, DENV2 CPE 35.4*, FN deposit inh 18.6 and Casp6 inh -2.7.
Screening CCCCNC(=O)O[C@H]1C[C@@H]2CCN3C(=O)CCC[C@H]([C@H]1Cc1ccccc1)[C@H]23 returned Xi reactivation 0.0, CaV13 FRET inh 1.1, DENV2 CPE 53.9*, FN deposit inh -3.6 and Casp6 inh 0.7.
CCCN(C)C[C@H]1OCCCC[C@@H](C)Oc2ccc(NS(=O)(=O)c3cccs3)cc2C(=O)N([C@H](C)CO)C[C@@H]1C was read as Xi reactivation -1.1, DENV2 CPE -9.2 and Casp6 inh -2.5.
Cc1ccc(-c2cnc3c(c2)C(=O)N([C@H](C)CO)C[C@@H](C)[C@@H](CN(C)C(=O)c2ccccc2)O3)cc1 was read as Xi reactivation -0.3, DENV2 CPE 68.4*, FN deposit inh 11.4 and Casp6 inh -9.7.
Screening Cc1ccccc1S(=O)(=O)N1CC[C@@H]2[C@@H](CO)Nc3ccc(-c4ccccc4F)cc3[C@@H]21 returned Xi reactivation 0.3, DENV2 CPE 42.0*, FN deposit inh -9.5 and Casp6 inh 0.7.
